Bioassay records as filed in PubChem.
An excerpt weighted towards active compounds, which were near 1.2% of everything screened.
ZTA counter: ZTA (EBV) inhibition in EBNA-1 counter-screen; P03206; ZTA-DNA binding, fluorescence polarization; inhibition, % at 11 µM; hit rate 0.15% among 320,000; AID 2234; in the data active means inhibition above about 33%
Target sequence (P03206 whole entry, looked up): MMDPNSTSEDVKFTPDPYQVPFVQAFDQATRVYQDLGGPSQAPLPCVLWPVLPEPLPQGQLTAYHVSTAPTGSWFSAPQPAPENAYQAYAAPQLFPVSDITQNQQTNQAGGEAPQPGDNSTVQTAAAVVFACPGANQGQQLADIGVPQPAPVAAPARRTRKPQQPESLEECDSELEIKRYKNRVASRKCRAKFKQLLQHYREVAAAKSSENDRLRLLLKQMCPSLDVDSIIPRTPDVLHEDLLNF
NS3 helicase inh: inhibitors of HCV NS3 helicase, primary screen, biochemical, Cy5 molecular beacon fluorescence; Hepatitis C virus NS3 helicase; NS3 helicase DNA unwinding; inhibition, % at 10.9 µM; hit rate 0.56% among 290,000;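 active means inhibition above the mean of all tested compounds plus 3 SD, set per campaign, cut at about 35% in these data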
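Assay system – hepatitis C virus NS3 helicase domain fragment enzyme · Buffer or medium – MOPS pH 6.5, MgCl2, DTT, Tween20, BSA · Reagent – Cy5/quencher beacon DNA duplex and ATP to start · Compound – single 10.9 µM dose · Timing – 1 h at 25 °C · Technique – Cy5 beacon fluorescence read at start and 1 h · Measure – % inhibition of unwinding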
EBNA-1 inhibitor: EBNA-1 DNA-binding inhibitors, primary screen, biochemical, fluorescence polarization; inhibition, % at 14.8 µM; hit rate 0.34% among 300,000; AID 1950, 2009; in the data active means inhibition above about 28%
core dimer inh: inhibitors of HCV core protein dimerization, primary screen, biochemical, TR-FRET, high-throughput | TR-FRET GST/Flag-core106 dimerization, 1536-well | inhibition, % at 5 µM | hit rate 0.33% among 300,000 | AID 1899, 2009;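 active means inhibition above the mean of all tested compounds plus 3 SD, set per screening campaign, cut at about 45% in these data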
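Assay system: GST-tagged and Flag-tagged HCV core protein residues 1-106 / Times: compound-protein-antibody incubation 4 h at 22.5 °C / Signal: time-resolved FRET, ex 340 nm, em 617 and 671 nm / Evaluation: % inhibition based on acceptor/donor emission ratio / Benchmarks: wells lacking GST-core106 and wells with excess unlabelled core106 / Repeats: singlicate, one well per compound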
Each line names hits and unclear results; the compound was inactive in the other large screens.

CC(C)CC(OC(=O)c1cccs1)C(=O)NCc1ccco1 (stereo not drawn)	core dimer inh 49
COc1ccc(Cc2nnc(NC(=O)C3CC(=O)N(c4ccccc4)C3)s2)cc1OC (stereo not drawn)	none
C=C1N(C)c2cc([N+](=O)[O-])c(N)cc2C1(C)C	none
O=C(Nc1cc(S(=O)(=O)N2CCOCC2)ccc1N1CCOCC1)C1CCCO1 (stereo not drawn)	none
Cc1nc(C)c(C(=O)Nc2nc3c(C)cccc3s2)o1	core dimer inh 54
CCN(/N=C/C=C/c1ccccc1)c1cc(=O)n(C)c(=O)[nH]1	none
Cc1ccc(C)c(SCC(=O)OC/C(O)=C(\C#N)c2nc3ccccc3[nH]2)c1	none (no result: ZTA counter, EBNA-1 inhibitor, core dimer inh)
CCCCc1nc2sc3c(SCC(=O)NCc4ccco4)ncnc3c2c2c1CCC2	core dimer inh 104.5
NS(=O)(=O)c1cc(C(=O)Nc2ccc3c(c2)CCC3)ccc1Cl	none
Cc1cc(C)c2cc(C#N)c(SCC(=O)NCC3CCCO3)nc2c1 (stereo not drawn)	none
COc1ccccc1CNC(=O)CCCNC(=O)c1ccc(Cl)cc1	none
O=C(NC(CC(=O)N1CCN(c2ccccc2O)CC1)c1ccccc1)c1ccccc1Cl (stereo not drawn)	none (no result: NS3 helicase inh, EBNA-1 inhibitor, core dimer inh)
O=C(c1ccco1)N1CCN(C(=O)c2cc(-c3ccccn3)nc3ccc(Cl)cc23)CC1	core dimer inh 76.2
CCCCn1c(SC(C)C(=O)c2ccc(OC)cc2)nc2cc(S(N)(=O)=O)ccc21 (stereo not drawn)	none
Cc1ccc(S(=O)(=O)N2CCC(NC(=O)c3cccnc3)CC2)cc1Cl	none
O=C(NCc1ccc(Cl)cc1)c1ccccc1CCc1ccccc1	EBNA-1 inhibitor 31
Nc1ccc(Sc2cc(Cl)nc(N)n2)cc1	none
O=C(NN1C(=O)C2CC=C(Cl)CC2C1=O)c1ccncc1 (stereo not drawn)	core dimer inh 48
CC1CCN(C(=O)COc2ccc3ccccc3c2Br)CC1	none
CCOC(=O)c1c(N)sc2c1CCSC2	core dimer inh 55
Cc1ccc(-c2csc3ncnc(OCC(=O)NC(=O)NCc4ccco4)c23)cc1	core dimer inh 48.9
C#CCOCCOCCOCCNc1nc(N2CCN(C(=O)CCCCCCCCCCNC(=O)[C@H]([C@@H](C)CC)n3cc(CCCCN=C(N)N)nn3)CC2)nc(N2CCN(C(=O)CCCCCCCCCCNC(=O)[C@H](CCCN=C(N)N)n3cc(C[C@@H](C)CC)nn3)CC2)n1	ZTA counter 137 (no result: NS3 helicase inh)
COc1cc([C@H]2Oc3c(OC)cc(CCCO[C@@H]4O[C@H](CO)[C@@H](O)[C@H](O)[C@H]4O)cc3[C@@H]2CO)ccc1O	none (no result: NS3 helicase inh)
COc1cc(C(=O)OCC(=O)NCc2ccc(F)cc2)ccc1OCC(C)C	none
O=S1(=O)c2ccccc2N=NN1Cc1cc(Cl)cc(Cl)c1	core dimer inh 46
CCOC(=O)c1cnn(-c2nc(SC)nc3sc4c(c23)CCC4)c1N	core dimer inh 80
C=C(NC(=O)C(=C)NC(=O)c1csc(C2=NC3c4csc(n4)C4NC(=O)c5csc(n5)C([C@@](C)(O)C(C)O)NC(=O)C5CSC(=N5)/C(=C\C)NC(=O)C(C(C)O)NC(=O)c5csc(n5)[C@]3(CC2)NC(=O)C(C)NC(=O)C(=C)NC(=O)C(C)NC(=O)C(C(C)CC)NC2C=Cc3c(C(C)O)cc(nc3C2O)C(=O)OC4C)n1)C(N)=O (stereo partly drawn)	core dimer inh 70 (no result: NS3 helicase inh)
Cc1cc2cc(CNC(=O)c3ccc(S(=O)(=O)N4CCCCC4)cc3)ccc2n1C	none
COc1ccccc1CNC(=O)COC(=O)c1cc(-c2ccco2)nc2ccccc12	core dimer inh 69
O=C1C2CC=C(Cl)CC2C(=O)N1CN(Cc1ccco1)CN1C(=O)C2CC=C(Cl)CC2C1=O (stereo not drawn)	core dimer inh 79.5
Cc1ccc(NC(=O)c2ccccc2OCC(=O)Nc2ccccc2F)cc1S(=O)(=O)N(C)C	none (no result: NS3 helicase inh, EBNA-1 inhibitor, core dimer inh)
CCOP(=O)(OCC)C(C#N)=C1SCN(c2ccccc2)CS1	core dimer inh 89.9
CCNC(=S)N(Cc1ccco1)Cc1cc2cc3c(cc2[nH]c1=O)OCCO3	none
Cc1ccc(OCC(=O)OCc2nc3scc(-c4ccccc4)c3c(=O)[nH]2)cc1C	none (no result: NS3 helicase inh)
CC(=O)c1cccc(S(=O)(=O)N2CCN(c3nc4cc(C)cc(C)c4cc3C#N)CC2)c1	core dimer inh 70
COc1ccccc1/C=c1\sc2nc(-c3ccco3)nn2c1=O	core dimer inh 57
Nc1ccc2c(c1)C/C(=C/c1ccco1)C2=O	core dimer inh 94
CC1C/C(=C\c2cccnc2)C(=O)/C(=C/c2cccnc2)C1 (stereo not drawn)	ZTA counter 44
O=C(NCc1ccco1)c1c2c(nc3ccccc13)CCC2	core dimer inh 91
NC(=O)CC[C@H](NC(=O)OCc1ccccc1)C(=O)OCc1ccc(Cl)cc1	none
CCOc1ccc(-n2nc(C(=O)NC3CCCCC3)c3ccccc3c2=O)cc1	none
CCSc1ccc(C(=O)NCC(=O)O)cc1	none
CCN1C(=O)[C@H]2[C@@H](c3ccc(C)cc3)N3C(=O)N(c4cccc(Br)c4)C(=O)[C@@]3(CC(C)C)[C@H]2C1=O	none (no result: NS3 helicase inh)
C=CCn1c(=NC(=O)c2sc3ccccc3c2Cl)sc2cc(S(N)(=O)=O)ccc21	EBNA-1 inhibitor 31
C=CCn1c(O)c(N=NC(=O)CNC(=O)/C=C/c2ccco2)c2ccccc21	core dimer inh 49.0
CCOC(=O)c1oc2ccc(S(=O)(=O)n3nc(-c4ccc(OC)cc4)cc3N)cc2c1C	core dimer inh 47
Nc1ccc(N2CCCCCC2)cc1	ZTA counter 164.6, EBNA-1 inhibitor 92.6
O=C(COC(=O)c1ccccc1Nc1cccc(C(F)(F)F)c1)NCc1ccco1	core dimer inh 64
CCN(c1ccc(OC)cc1)S(=O)(=O)c1nnc(NC(=O)COc2ccc(C)cc2)s1	core dimer inh 56.1
CC(=O)c1ccc(NC(=O)CC2Nc3cccc4cccc(c34)NC2=O)cc1 (stereo not drawn)	none
CC(C)CCNC(=O)c1cc(-c2ccco2)nc2ccccc12	none
Cc1cccc(C(=O)N2CCc3cc(-c4nc(NC(=O)Cn5nnc6ccccc6c5=O)sc4C)ccc32)c1	core dimer inh 52.1
C/C(=C\C(=O)c1ccc(Br)cc1)Nc1cccc(Cl)c1	none
O=C(CN(c1ccccc1)S(=O)(=O)c1ccccc1)N/N=C/c1ccc(OC2CSC2)cc1	EBNA-1 inhibitor 55
Cc1ccc(-c2csc(/C(C#N)=C/Nc3ccc4c(c3)OCCO4)n2)cc1	none
CN(CC(=O)Nc1ccc(F)cc1)C(=O)Cn1cnc2ccc(Cl)cc2c1=O	none (no result: NS3 helicase inh, EBNA-1 inhibitor, core dimer inh)
COc1cccc(NC(=O)COC(=O)/C=C/c2ccc(Cl)cc2Cl)c1	EBNA-1 inhibitor 38.6
